# How the values were obtained:
# [1] = Partition coefficient, log P of the compound in n-octanol-phosphate buffer at pH 7.4 by HPLC analysis; assay type: physicochemical
# Outline: (§1)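 Shake-flask method at 25 °C. 1-octanol and aqueous buffer (0.2 M phosphate pH 7.4 or 0.1 M citric acid pH 3.0) pre-saturated with each other for 24 h. Compound shaken in 5 mL each phase for 60 min at 400 rpm, then centrifuged at 3500 rpm for 5 min. Both phases quantified by HPLC at 254 nm. log P = log(octanol/water concentration). Run in triplicate.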
# [2] = Chemical stability of the compound at 0.2 M phosphate buffer assessed as hydrolysis to parent compound at pH 7.4 after 4 hrs by HPLC analysis; assay type: physicochemical; conditions: pH 7.4, 4 h
# Outline: (§2)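 5 mg compound in 10 mL buffer, shaken at 400 rpm for 4 h at 40 °C. Then passed through a 0.20 μm membrane filter. Filtrate quantified by HPLC at 254 nm for both solubility and hydrolysis to parent. Detection limits estimated by HPLC.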
# Rattus norvegicus [3] = experiment: Antiinflammatory activity in Wistar rat assessed as inhibition of carrageenan-induced paw edema at 100 mg/kg, po administered 1 hr before carrageenan challenge measured after 3 hrs by plethysmograph relative to control; assay type: functional
# Outline: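 Male Wistar rats (150-200 g). Carrageenan 1% (0.1 mL) injected subplantar into left paw under light ether anaesthesia; test compound 100 mg/kg po given 1 h before. Paw volume read by plethysmograph 3 h after carrageenan. % inhibition = (carrageenan − test)/(carrageenan − normal) × 100. Groups: normal control, carrageenan, carrageenan plus treatment.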
# Rattus norvegicus [4] = experiment: Gastrointestinal toxicity in Wistar rat assessed as appearance ulcer area of <1 mm diameter at 100 mg/kg, po administered as single dose after 6 hrs by Vernier caliper; assay type: organism-based; parameters: dose 100 mg/kg, route oral; conditions: in vivo
# Outline: (§3)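 Male Wistar rats (150-200 g), n = 6 per group, fasted 18 h with water available. Single oral dose of 100 mg/kg. Killed under ether 6 h after dosing; stomach opened along the greater curvature, washed and examined. Lesion lengths measured by Vernier caliper and graded I (<1 mm), II (1-3 mm) or III (>3 mm). UI = 1×(I) + 2×(II) + 3×(III), averaged over six animals.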
# [5] = Aqueous solubility of the compound in 0.1 M phosphate buffer at pH 5.2 after 4 hrs by HPLC analysis; assay type: physicochemical; outline: as §2
# [6] = Partition coefficient, log P of the compound in 1-octanol-citric acid buffer at pH 3 by HPLC analysis; assay type: physicochemical; outline: as §1
# Rattus norvegicus [7] = experiment: Gastrointestinal toxicity in Wistar rat assessed as ulcerogenic index at 100 mg/kg, po administered as single dose; assay type: organism-based; parameters: dose 100 mg/kg, route oral; conditions: in vivo; outline: as §3
# [8] = Aqueous solubility of the compound in 0.1 M boric acid buffer at pH 9 after 4 hrs by HPLC analysis; assay type: physicochemical; outline: as §2
# [9] = Aqueous solubility of the compound in 0.2 M hydrochloric acid buffer at pH 1 after 4 hrs by HPLC analysis; assay type: physicochemical; outline: as §2
# [10] = Chemical stability of the compound at 0.2 M hydrochloric acid buffer assessed as hydrolysis to parent compound at pH 1 after 4 hrs by HPLC analysis; assay type: physicochemical; conditions: pH 1, 4 h; outline: as §2
# [11] = Chemical stability of the compound at 0.1 M phosphate buffer assessed as hydrolysis to parent compound at pH 5.2 after 4 hrs by HPLC analysis; assay type: physicochemical; conditions: pH 5.2, 4 h; outline: as §2
# [12] = Aqueous solubility of the compound in 0.1 M citric acid buffer at pH 3 after 4 hrs by HPLC analysis; assay type: physicochemical; outline: as §2
# [13] = Aqueous solubility of the compound in 0.2 M phosphate buffer at pH 7.4 after 4 hrs by HPLC analysis; assay type: physicochemical; outline: as §2
# [14] = Metabolic stability in rat plasma assessed as compound remaining at 5 mM after 60 mins by HPLC analysis; assay type: ADME, cell-free; conditions: read-out: Stability
# [15] = Chemical stability of the compound at 0.1 M boric acid buffer assessed as hydrolysis to parent compound at pH 9 after 4 hrs by HPLC analysis; assay type: physicochemical; conditions: pH 9, 4 h; outline: as §2
# [16] = Metabolic stability in rat liver microsomes assessed as compound remaining at 5 mM after 30 mins by HPLC analysis; assay type: ADME, Microsome; conditions: read-out: Stability
# [17] = Metabolic stability in rat liver microsomes assessed as compound remaining at 5 mM after 60 mins by HPLC analysis; assay type: ADME, Microsome; conditions: read-out: Stability
# [18] = Chemical stability of the compound at 0.1 M citric acid buffer assessed as hydrolysis to parent compound at pH 3 after 4 hrs by HPLC analysis; assay type: physicochemical; conditions: pH 3, 4 h; outline: as §2
# Rattus norvegicus [19] = experiment: Gastrointestinal toxicity in Wistar rat assessed as appearance ulcer area of >3 mm diameter at 100 mg/kg, po administered as single dose after 6 hrs by Vernier caliper; assay type: organism-based; parameters: dose 100 mg/kg, route oral; conditions: in vivo; outline: as §3
# Rattus norvegicus [20] = experiment: Gastrointestinal toxicity in Wistar rat assessed as appearance ulcer area of 1 to 3 mm diameter at 100 mg/kg, po administered as single dose after 6 hrs by Vernier caliper; assay type: organism-based; parameters: dose 100 mg/kg, route oral; conditions: in vivo; outline: as §3
logD [1],Stability [2] [µg/mL],solubility at 4 h [5] [µg/mL],logD [6],solubility at 4 h [8] [µg/mL],solubility at 4 h [9] [µg/mL],Stability [10] [µg/mL],Stability [11] [µg/mL],solubility at 4 h [12] [µg/mL],solubility at 4 h [13] [µg/mL],remaining at 1 h [14] [%],Stability [15] [µg/mL],remaining at 0.5 h [16] [%],remaining at 1 h [17] [%],Stability [18] [µg/mL],SMILES,inhibition in vivo at 100 mg/kg (Rattus norvegicus [3]) [%],Activity (Rattus norvegicus [4]) [%],UI (Rattus norvegicus [7]),Activity (Rattus norvegicus [19]) [%],Activity (Rattus norvegicus [20]) [%]
4.7,0.294,< 0.084,4.6,< 0.084,< 0.084,0.021,0.1525,< 0.084,< 0.084,0,2.187,0,0,0.0075,COc1ccc2c(c1)c(CC(=O)OCOC(=O)C(C)(C)C)c(C)n2C(=O)c1ccc(Cl)cc1,48.4,100,19,–,–
5,0.01332,< 0.119,5.1,< 0.119,< 0.119,0.01,0.01379,< 0.119,< 0.119,–,0.2461,–,–,0.00539,COc1ccc2c(c1)c(CC(=O)OCOC(=O)OC(C)C)c(C)n2C(=O)c1ccc(Cl)cc1,45.2,86.3,62,7.8,5.9
3.5,0.0093,< 0.111,4.2,< 0.111,< 0.111,0.0103,0.0197,< 0.111,< 0.111,0,0.369,1.14,0,0.0092,COc1ccc2c(c1)c(CC(=O)OCCOC(C)=O)c(C)n2C(=O)c1ccc(Cl)cc1,44.4,–,0,–,–
2.9,0.0101,< 0.0638,4.5,< 0.0638,< 0.0638,0.0191,0.0244,< 0.0638,< 0.0638,–,0.5106,–,–,0.0134,COc1ccc2c(c1)c(CC(=O)OCc1oc(=O)oc1C)c(C)n2C(=O)c1ccc(Cl)cc1,12.1,–,0,–,–
–,–,–,4.2,–,–,–,–,–,–,97.1,–,90.3,80.2,–,COc1ccc2c(c1)c(CC(=O)O)c(C)n2C(=O)c1ccc(Cl)cc1 [INDOMETHACIN],48.4,90.2,47,4.9,4.9
